# Screening results: PubChem BioAssay, Johns Hopkins Ion Channel Center
# The list is not random: actives were taken first. Their share in the collection is about 3.7%.
# KCNK9 inh = inhibitors of human KCNK9 two-pore domain potassium channel | 310,000 compounds, 1.2% hits | HEK293 KCNK9, FluxOR thallium flux fluorescence; active compounds read low | B-score at 10 µM;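 active = ratio B-score over 3 SD below the library mean, with starting fluorescence within 5 SD of its mean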;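 also: negative B-score means less thallium flux so channel inhibition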
# Target sequence (Q9NPC2 whole entry, looked up, the tested form may be a part): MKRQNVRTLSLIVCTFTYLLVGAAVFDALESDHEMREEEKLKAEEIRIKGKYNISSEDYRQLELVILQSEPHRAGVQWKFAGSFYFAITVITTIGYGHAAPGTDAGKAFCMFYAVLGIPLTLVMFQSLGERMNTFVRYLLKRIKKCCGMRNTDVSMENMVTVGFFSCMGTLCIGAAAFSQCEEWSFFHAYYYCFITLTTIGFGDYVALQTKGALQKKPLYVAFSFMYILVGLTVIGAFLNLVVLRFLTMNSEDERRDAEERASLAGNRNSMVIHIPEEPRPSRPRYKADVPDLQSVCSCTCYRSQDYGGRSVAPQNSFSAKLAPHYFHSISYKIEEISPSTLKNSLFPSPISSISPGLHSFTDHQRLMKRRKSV
# KCNK3 block = human KCNK3 channel inhibition, primary screen; CHO-KCNK3 thallium flux, FluxOR fluorescence; active compounds read low; B-score at 10 µM; 340,000 compounds, 0.84% hits;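 active = B-score under library mean minus 4 SD, starting fluorescence ratio at most library mean plus 5 SD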;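 also: more negative B-score means stronger inhibition of thallium flux through KCNK3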
# Target sequence (O14649 whole entry, looked up): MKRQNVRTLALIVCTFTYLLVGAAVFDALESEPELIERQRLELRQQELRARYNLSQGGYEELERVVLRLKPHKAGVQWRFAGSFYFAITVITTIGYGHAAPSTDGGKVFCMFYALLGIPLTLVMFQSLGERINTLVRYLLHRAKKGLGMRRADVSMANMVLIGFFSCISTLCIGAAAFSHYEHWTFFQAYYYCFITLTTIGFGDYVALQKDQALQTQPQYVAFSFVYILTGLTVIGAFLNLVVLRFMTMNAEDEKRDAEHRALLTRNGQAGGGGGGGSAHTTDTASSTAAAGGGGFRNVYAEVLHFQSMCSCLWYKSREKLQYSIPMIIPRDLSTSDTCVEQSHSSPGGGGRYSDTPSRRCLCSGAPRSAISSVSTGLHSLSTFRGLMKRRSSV
# KCNQ1 pot = human KCNQ1 channel potentiation or activation | AID 2648 | 310,000 compounds, 0.35% hits | P51787 | CHO-K1 KCNQ1, thallium flux FluxOR fluorescence; active compounds read high | B-score at 10 µM;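 active = fluorescence ratio B-score, a plate-corrected score, at least three library SD, with initial intensity B-score within 5 SD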
#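 Assay system: CHO-K1 cells stably expressing KCNQ1. Medium: assay buffer for compound exposure, DMSO matched across wells. Timing: 37 °C overnight plating, 90-min dark dye load, 20-min compound pretreatment. Signal: kinetic FluxOR fluorescence, 10 s baseline plus 110 s post-stimulus.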
# Kir21 inh = Kir2.1 (mouse) channel inhibition. P35561. AID 1672. HEK293-Kir2.1, FluxOR thallium flux fluorescence; active compounds read low. 310,000 compounds, 0.85% hits. B-score at 10 µM;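 active = fluorescence ratio B-score at or below minus 3 SD of library scores, with starting-brightness B-score within 2 SD, cut at about -4.2 in these data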;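 also: channel flux triggered by added potassium and thallium sulfate stimulus; B-score of peak minus minimum fluorescence over baseline after thallium stimulus; more negative B-score means stronger Kir2.1 block with less thallium influx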
# hERG rescue = hERG (human) protection from proarrhythmic block; Q12809; CHO-hERG, FluxOR thallium flux, dofetilide IC70 present; activation (rescue from dofetilide block), less the hit threshold, % at 10 µM; 310,000 compounds, 0.51% hits; AID 1511;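 active = activation above the mean of controls blocked by dofetilide plus 5 SD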;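 also: thallium influx through hERG after potassium depolarization seen as dye fluorescence rise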
# KCNQ1 block = inhibitors of human KCNQ1 potassium channel | CHO-K1 KCNQ1, FluxOR thallium flux fluorescence; active compounds read high | B-score at 10 µM | 310,000 compounds, 1.3% hits | AID 2642;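 active = compounds whose thallium flux B-score, printed positive for inhibition, exceeds three library SD while starting fluorescence stays within three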;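 also: channel opened by potassium depolarization with thallium stimulus after 20 min compound exposure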
# KCNQ1 inh valid = confirmation of human KCNQ1 potassium channel inhibitors; shares compounds with KCNQ1 block; KCNQ1 cell line, FluxOR thallium flux fluorescence; inhibition, % at 10 µM; 1,600 compounds, 93% hits; AID 588353;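 active = primary screen active, with duplicate mean exceeding buffer control mean plus 3 SD of buffer wells, cut at about 28% in these data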
# CHO KCNQ1 ctr = KCNQ1 inhibitor counter-screen hit in parental CHO cells; 1,600 compounds, 21% hits; shares compounds with KCNQ1 block; fluorescence ratio (Tl flux) at 10 µM; parental CHO-K1, FluxOR thallium flux fluorescence ratio; active compounds read low; zero means no signal rise above baseline;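 active = mean of duplicate thallium-flux fluorescence ratios in parental host cells more than 5 SD below the buffer control mean, cut at about 0.38 in these data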;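 also: ratio is peak minus minimum fluorescence divided by baseline fluorescence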
# KCNQ1 ephys val = blocks human KCNQ1 current in automated patch clamp; shares compounds with KCNQ1 block; 490 compounds, 20% hits; AID 624120; calls only at 10 µM; KCNQ1-CHO cells;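 active = KCNQ1 current drop exceeding 3 SD of negative control wells, seen in both duplicate runs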;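 also: steady state current during a 2 s step from -80 to +40 mV; negative values mean current inhibition and positive values mean potentiation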
# KCNQ2 spec = selectivity of KCNQ1 inhibitors: inhibition of rat KCNQ2 channel. shares compounds with KCNQ1 block. KCNQ2 cells, FluxOR thallium flux fluorescence. inhibition, % at 10 µM. 1,600 compounds, 71% hits;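 active = mean percent inhibition of the KCNQ2 thallium signal more than 5 SD above the buffer-only control wells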;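 also: KCNQ2 expressed in CHO cells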
# KCNQ1-KCNE1 inh = human KCNQ1/KCNE1 inhibition in KCNQ1 specificity screen | KCNQ1/KCNE1 cells, FluxOR thallium flux fluorescence | 1,600 compounds, 77% hits | shares compounds with KCNQ1 block | inhibition, % at 10 µM;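 active = mean percent inhibition of duplicate wells above the buffer-only control mean plus 3 SD of those controls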
# A number is an active result; n = inactive; x = not tested or not shown; + = active, no number.
SMILES,KCNK9 inh,KCNK3 block,KCNQ1 pot,Kir21 inh,hERG rescue,KCNQ1 block,KCNQ1 inh valid,CHO KCNQ1 ctr,KCNQ2 spec,KCNQ1-KCNE1 inh,others
Fc1ccc(NC(=S)Nc2cccc(Cl)c2)cc1,n,n,n,n,n,6,47.5,n,n,36.0%,
COc1ccc(OC(=O)c2cccnc2)cc1,n,n,n,n,n,n,x,x,x,x,
CCc1ccc(OCC(=O)Nc2ccncc2)c(Br)c1,n,n,n,n,n,n,x,x,x,x,
COCCn1c(=NC(=O)CSCC(=O)N2CCOCC2)sc2ccccc21,n,n,n,n,n,n,x,x,x,x,
Cc1ccc(NC(=O)Nc2ccc(F)c(Cl)c2)cc1,n,n,n,n,n,8,78,n,n,44%,
COc1ccc(Nc2nc(N3CCCCC3)c3ccccc3n2)cc1,n,n,n,n,n,14,139,n,103%,122%,KCNQ1 ephys val=n
COc1ccc(N2CCN(C(=O)CCc3nnc4ccc(N5CCOCC5)nn34)CC2)cc1,n,n,n,n,n,n,x,x,x,x,
CCOC(=O)c1c(NC(=O)c2ccccc2C)sc2c1CC(C)(C)OC2,n,n,n,n,n,7,86.0,n,91.7%,150.5%,
c1ccc(Cn2ncc3c(N4CCN(C(c5ccccc5)c5ccccc5)CC4)ncnc32)cc1,n,n,n,n,9.4,10,+,0.38,n,n,
O=C(Nc1ccc(NC(=O)c2cccs2)cc1)c1ccc(Br)o1,n,n,n,n,n,n,x,x,x,x,
Cc1nn(C)c(C)c1S(=O)(=O)N1CCC(CO)(CC2CCCCO2)CC1 (centres undefined),n,n,n,n,n,n,x,x,x,x,
CCn1c(C)c(C)c2cc(C(=O)N3CCc4ccccc4C3)ccc21,n,n,n,n,n,7,114.0,n,113.0%,62.0%,KCNQ1 ephys val=n
Cc1ccc(Cn2c(=N)n(CC(O)COc3ccccc3)c3ccccc32)cc1 (centres undefined),-7.6,n,n,-8.54,n,6,129.5,n,68.0%,n,KCNQ1 ephys val=n
O=C1N(Cc2cccc(Cl)c2)C[C@@H]2C[C@@H](c3ccc4nonc4c3)N3CCC[C@@]123,n,n,n,n,n,n,x,x,x,x,
CCOC(=O)N1CCN(Cc2nc(C3CC3)no2)CC1,n,n,n,n,n,n,x,x,x,x,
Cc1nn(C)c(Nc2ccc(Br)cc2)c1Br,n,n,n,n,n,6,88.5,n,n,43.5%,KCNQ1 ephys val=n
COc1ccc(Cl)cc1NC(=S)NCCc1ccc(F)cc1,n,n,n,-4.64,n,6,64.0,n,114.0%,50.5%,
CCCCCc1ccc(-c2ccc(/C=C/C(=O)O)cc2)nc1,n,n,n,n,n,n,x,x,x,x,
Cc1ccc(NC(=O)CSCC(=O)Nc2ccccc2N2CCCCC2)cc1,n,n,n,n,n,8,114,n,n,168%,KCNQ1 ephys val=+
CC(C)NCC(O)COc1cccc2ccccc12 (centres undefined),n,n,n,n,n,n,x,x,x,x,
CCc1nnc(NC(=O)Cc2ccc(OCc3c(C)noc3C)cc2)s1,n,n,n,n,n,n,x,x,x,x,
CN1C(=O)/C(=C\c2ccccc2OCc2ccccc2)SC1=S,n,n,n,n,n,n,x,x,x,x,
CC(C)(C)OC(=O)N1CCC(Cc2cc(-c3cccnc3)no2)(C(=O)O)CC1,n,n,n,n,n,n,x,x,x,x,
COc1ccccc1NC(=O)c1ccc(S(=O)(=O)N2CCCC(C)C2)cc1 (centres undefined),n,n,n,n,n,n,x,x,x,x,
CCn1c(=N)c(S(=O)(=O)c2ccc(C)cc2)cc2c(=O)n3ccccc3nc21,n,x,n,n,n,n,x,x,x,x,
SMILES,KCNK9 inh,KCNK3 block,KCNQ1 pot,Kir21 inh,hERG rescue,KCNQ1 block,KCNQ1 inh valid,CHO KCNQ1 ctr,KCNQ2 spec,KCNQ1-KCNE1 inh,others
O=C(c1cccc(N2C(=O)C3C4C=CC(C4)C3C2=O)c1)N1CCCc2ccccc21 (centres undefined),n,n,n,n,n,10,n,n,n,46.5%,
N#Cc1ccc(NC(=O)Nc2ccc(Cl)cc2)cc1,n,n,n,n,n,6,n,n,n,n,
Cc1c(CCCl)c(Cl)n2c(nc3ccccc32)c1C#N,x,n,x,x,x,x,x,x,x,x,
COC(=O)C1CCN(c2nc3ccccc3nc2C(C#N)C(=O)NCCc2ccccc2)CC1 (centres undefined),n,n,n,n,n,n,x,x,x,x,
COc1ccc(-c2cnnc(N/N=C/c3ccc(O)c(OC)c3)n2)cc1,n,n,n,n,n,n,x,x,x,x,
Cc1ccc(CN(C)C(=O)C2CCC(=O)N(CC3CCCCC3)C2)o1 (centres undefined),n,n,n,n,n,n,x,x,x,x,
Cc1ccc(OCCN2CCN(c3ncnc4sc(C)c(C)c34)CC2)cc1,n,-11,n,n,n,11,126,0.37,140%,108%,
CC1CCc2nn(CC(=O)NCCCN3CCCC3=O)cc2C1 (centres undefined),n,n,n,n,n,n,x,x,x,x,
Cc1cc(OCC(=O)OCC(=O)c2ccc[nH]2)ccc1Cl,x,n,x,x,x,x,x,x,x,x,
c1ccc2c(c1)ncn2CCCCOc1ccc2c(c1)CCC2,n,n,n,n,n,7,118,n,91%,82%,KCNQ1 ephys val=n
CC1C(=O)N2CCCc3cc(NC(=O)COc4ccccc4)cc1c32 (centres undefined),n,n,n,n,n,n,x,x,x,x,
CCn1c(=S)sc2c(=O)[nH]c(SCC(=O)Nc3cc(OC)ccc3OC)nc21,n,n,n,n,n,10,66,n,n,89%,
Fc1ccc(CCNC(=S)Nc2ccc(F)c(Cl)c2)cc1,n,n,n,n,n,9,48.5,n,n,n,
COc1ccc(/C=N\NC(=O)c2ccc(-c3ccccc3)cc2)cc1COC(C)=O,n,n,n,n,n,n,x,x,x,x,
COc1cccc(OC)c1Oc1ccc(C(F)(F)F)cn1,n,n,n,n,n,7,85,n,n,82%,
CC(CCc1ccccc1)NC(=O)c1ccc(NC(=O)c2ccccc2)cc1 (centres undefined),n,n,n,n,n,7,67.0,n,n,66.0%,
